# High-throughput results from PubChem.
# Myeloid diff 2 – induction of myeloid progenitor differentiation, primary screen, cell-based, flow cytometry, MLPCN library; ER-HoxA9 myeloid progenitors, lysozyme-GFP differentiation; calls only at 10 µM; actives 1% (n = 360,000); AID 624256, 2012;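 active means normalized GFP-positive differentiation at or above the plate's own cutoff, the solvent-only control mean plus 3 SD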;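 further: cells exposed to compound for four days before flow analysis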
# T cell HTS – modulators of CD8 T cell-vesicle binding, primary screen, mouse 2C CD8+ T cells, flow cytometry. 2C CD8+ T cell-vesicle binding; active compounds read low. actives 0.068% (n = 330,000). response (vesicle binding), % at 7 µM;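 active means response, share of CD8 T cells binding vesicles, and their 90th percentile fluorescence all below set limits, cut at about 80% in these data, passing the limit was not always enough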;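 further: values below 100% mean blocked vesicle binding to the CD8+ T cells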
#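 Test system: purified 2C TCR transgenic mouse naive CD8+ T cells. Probe or stimulus: QL9-peptide-loaded Drosophila micro-vesicles bearing Ld, ICAM-1 and B7-1. Incubation: binding step 1.5 h, 37 °C, antibody labelling 20 min, ice. Measured by: flow cytometry of vesicle-bound cells.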
# CASP6 VEID inh – human caspase-6 inhibitors, primary screen, biochemical, VEID-R110 fluorescence, single point, set 2 | P55212 | purified caspase-6, Z-VEID-R110 cleavage fluorescence | inhibition, % at 12.5 µM | actives 0.53% (n = 350,000);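 active means mean inhibition across replicates at least about 35%, with every replicate also reaching that limit, limit read from the data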;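 further: 0% = median of neutral control wells and 100% = no fluorescence left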
# Target sequence (P55212 24-179 limits assumed): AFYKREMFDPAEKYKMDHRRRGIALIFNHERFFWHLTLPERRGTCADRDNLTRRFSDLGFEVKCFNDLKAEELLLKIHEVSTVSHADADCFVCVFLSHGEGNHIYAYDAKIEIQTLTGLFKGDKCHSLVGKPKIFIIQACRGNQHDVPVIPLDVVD
# Target sequence (P55212 194-293 limits assumed): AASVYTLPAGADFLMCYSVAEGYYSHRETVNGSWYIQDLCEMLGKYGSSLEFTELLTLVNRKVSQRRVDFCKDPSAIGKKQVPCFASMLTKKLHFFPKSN
# Vif imaging – HIV Vif self-association inhibitors, primary screen, imaging, HEK293T, single point | HEK293T cells, Vif self-association by quenched fluorescence, 24 h | AID 602346, 2012 | inhibition, % at 7.49 µM | actives 0.35% (n = 340,000); in the data active means inhibition above about 50%, passing the limit was not always enough
# Myeloid diff CP1 – inducers of myeloid progenitor differentiation, confirmation, cell-based, GFP/Mac1 flow cytometry, cherry pick 01. shares compounds with Myeloid diff 2. ER-HoxA9 myeloid progenitors, GFP/Mac1 double-positive flow. calls only. actives 2% (n = 2,300);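 active means share of green or green-and-red cells above 9 and 9% in run 1 or 4 and 3% in run 2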
# GFP autofluor – flagged as fluorescent in myeloid differentiation counter-screen | shares compounds with Myeloid diff 2 | AID 651707 | ER-HoxA9 myeloid progenitors, no estrogen, GFP autofluorescence flow cytometry; vehicle wells 0%, positive control 100% | actives 7.4% (n = 2,300) | fluorescence response, % (no concentration beside the values);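 active means over 5% cells positive for green fluorescent reporter, or over 2% positive for both it and APC stain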;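 further: range taken on the double positive population between DMSO and positive control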
# * marks the source's active call; other numbers are inactive results; i = inactive; ? = inconclusive; / = no result given; + = active, no number; ! = repeats disagree. In the library only some 1.4% were active in any assay of this set; here they are far more common.
SMILES,Myeloid diff 2,T cell HTS,CASP6 VEID inh,Vif imaging,Myeloid diff CP1,GFP autofluor
CCc1cc(C(=O)c2ccccc2OC)c(N)s1,i,173,/,-1,i,0
CCN(CC)CCN(C(=O)c1ccc(N2C(=O)CCC2=O)cc1)c1nc2cc3c(cc2s1)OCCO3,+,56,3,-9,i,0
CSc1nc(N)c2c(C)c(C)sc2n1,i,335,-2,8,i,0
O=C(CN1CCOCC1)NCC[C@@H]1CC[C@H](NC(=O)c2ccc3c(c2)OCO3)[C@@H](CO)O1,/,/,-2,/,/,/
O=C(CSc1nc(-c2ccccc2Cl)ns1)Nc1ccc2c(c1)OCO2,+,403,2,2,i,0
CCCCC(O)(CCCC)C(=O)N/N=C(\C)c1ccc(Cl)cc1,i,414,0,-6,i,0
CCS(=O)(=O)N1CCC2(CC1)CN(Cc1ccccc1)[C@@H](CO)c1c2c2ccc(OC)cc2n1C,/,/,3,/,/,/
O=C(NCCCC1CCCC1)C1CCC(=O)N(Cc2cccc(C(F)(F)F)c2)C1 (centres undefined),+,255,1,-6,i,0
COC(=O)C[C@@H]1CC[C@@H]2[C@H](COc3ccc(NS(=O)(=O)c4cccc(F)c4)cc3C(=O)N2C)O1,/,/,-3,/,/,/
C[C@@H]1CN([C@@H](C)CO)C(=O)c2cc(NS(=O)(=O)c3cccs3)ccc2O[C@H]1CN(C)C(=O)Nc1ccc(C(F)(F)F)cc1,/,/,0,/,/,/
CCN(CC)c1cc(C)c2cc(NC(=O)c3cccs3)ccc2n1,i,280,8,-1,/,/
Cc1ccc(Nc2nnc(SCC(=O)NC3CCS(=O)(=O)C3)s2)c(C)c1 (centres undefined),i,432,4,6,i,5.9*
CC(=O)NC/C(C)=N\Nc1ccc([N+](=O)[O-])cc1,+,154,/,1,i,49*
Nc1nc(SCc2ccccc2)c2ncn(C3CCCO3)c2n1 (centres undefined),i,/,1,4,i,0
CO[C@H]1CN(C)C(=O)c2ccc(NC(=O)C3CC3)cc2OC[C@@H](C)N(Cc2ccncc2)C[C@H]1C,/,/,1,/,/,/
C[C@H]1CCCCO[C@H](CN(C)C(=O)C2CCCCC2)[C@@H](C)CN([C@@H](C)CO)C(=O)c2cc(NC(=O)Cc3ccccc3)ccc2O1,/,/,-3,/,/,/
CCNC(=O)/C(C#N)=C/c1c(N(Cc2ccccc2)Cc2ccccc2)nc2ccccn2c1=O,+,360,3,1,i,0
O=c1[nH]c(=O)n(C2OC(CO)C(O)C2O)cc1F (centres undefined),/,/,/,18,/,/
CCCNC(=O)[C@@H]1[C@@H](CO)[C@@H]2Cn3c(cccc3=O)[C@H]1N2Cc1ccccc1,/,/,2,/,/,/
CCOC(=O)N1CCC(N2CCN(S(=O)(=O)c3ccc(OC)cc3)CC2)CC1,i,278,/,6,i,3.5*
CN(C)CCCNC(=O)C[C@H]1CC[C@@H]2[C@@H](COc3ccc(NC(=O)c4ccc5c(c4)OCO5)cc3C(=O)N2C)O1,/,/,-1,/,/,/
Cn1c(=O)[nH]c(=O)c2c1nc(N1CCN(Cc3ccccc3)CC1)n2CCCc1ccccc1,i,349,0,-1,/,/
CCCS(=O)(=O)c1nc(S(=O)(=O)c2ccc(C)cc2)c(N2CC(C)OC(C)C2)s1 (centres undefined),i,372,1,0,/,/
CC(C)(C)c1nc(CN2CCCCC2)cc(CN2CCCCC2)c1O,+,150,/,13,i,0
C[C@@H]1CN([C@H](C)CO)C(=O)c2cc(NS(=O)(=O)c3ccc(F)cc3)ccc2O[C@@H](C)CCCCO[C@@H]1CN(C)C(=O)CCCN(C)C,/,/,2,/,/,/
SMILES,Myeloid diff 2,T cell HTS,CASP6 VEID inh,Vif imaging,Myeloid diff CP1,GFP autofluor
COc1ccc(-c2nn(-c3ccccc3)cc2/C=C2/SC(=S)N(CCC(=O)O)C2=O)c(C)c1,i,286,29,-2,/,/
CC(C)NC(=O)N1CCCCN2[C@H](CO)[C@@H](c3ccc(C#Cc4ccccc4F)cc3)[C@H]2C1,/,/,1,/,/,/
O=[N+]([O-])c1ccc(Nc2ccccc2O)c2nonc12,+,146,9,-6,i,2
O=Cc1ccc(O)cc1O,i,341,-2,?,/,/
COc1cc(/C=C2/C(=O)NN(c3ccc(F)cc3)C2=O)cc(Cl)c1O,i,139,14,-1,/,/
CC(C)(C)c1cc(C(=O)Nc2ccccc2)ccn1,i,191,/,0,/,/
CO[C@@H]1CN(C)C(=O)c2ccc(NC(=O)C3CC3)cc2OC[C@@H](C)N(CCC(F)(F)F)C[C@H]1C,/,/,4,/,/,/
COc1ccc(C(=O)NCc2cccc(Cl)c2)cc1S(=O)(=O)N1CCOCC1,i,225,1,-8,/,/
O=C(O)CN(c1ccccn1)S(=O)(=O)c1ccc(Cl)cc1,+,594,/,-4,i,1
COc1ccc(NC(=O)N2CCCC2C(=O)NCCc2ccccc2)cc1 (centres undefined),i,216,3,6,i,0
O=C(NC1CCC1)[C@@H]1[C@@H](CO)[C@@H]2Cn3c(ccc(-c4ccccc4)c3=O)[C@@H]2N1Cc1ccccn1,/,/,1,/,/,/
CCC(O)(CC)C(=O)N/N=C/c1cc(Br)cc(Br)c1O,i,404,-1,-13,/,/
O=C(O)c1ccc(-n2cccc2/C=C2/NC(=O)N(c3cccc(Cl)c3)C2=O)cc1,+,/,81*,-1,i,0
COc1ccc(-c2oc3ccc(N4CCOCC4)cc3c2C#CCO)cc1,i,931,-3,-4,/,/
O=C(O)c1ccc(Cl)c(S(=O)(=O)Nc2ccc(OCc3ccccc3)cc2)c1,i,178,16,0,i,0
O=S(=O)(NC1CCN(Cc2ccc(OCCO)cc2)CC1)c1cc(C(F)(F)F)ccc1Cl,/,/,-40,/,/,/
C/C=C/c1ccc([C@H]2[C@@H](CO)N(C(C)=O)C23CN(C(=O)c2ccc(F)cc2)C3)cc1,/,/,-2,/,/,/
COc1ccc(/C=N/NC(=O)c2ccc(N(C)S(=O)(=O)c3ccccc3)cc2)cc1,i,463,/,13,/,/
Cc1ccc(NC(=O)c2ccnc(C(C)(C)C)c2)cc1,i,125,/,-9,i,0
OC(CNCCCN1CCCCC1)COc1ccccc1 (centres undefined),+,375,/,13,i,0
O=C(Nc1ccccc1F)N1CC(=O)N2[C@@H](CO)[C@@H](c3ccc(C#Cc4ccccc4)cc3)[C@@H]2C1,/,/,0,/,/,/
